Converted amounts (≈) assume the structure as drawn.
Assays:
[1] = biological target: T1, Tryptophan 2,3-dioxygenase (Homo sapiens, UniProt P48775); assay: Inhibition of TDO in human SW48 cells after 24 hrs by NFK green reagent based assay; format: cell-based
[2] = biological target: Indoleamine 2,3-dioxygenase 1 (Homo sapiens, UniProt P14902); assay: Inhibition of IDO1 in human A172 cells after 24 hrs in presence of IFNgamma by NFK green reagent based assay; format: cell-based
[3] = organism: Homo sapiens; assay: Selectivity index, ratio of EC50 for inhibition of IDO1 in human A172 cells in presence of IFNgamma to EC50 for inhibition of TDO in human SW48 cells; format: cell-based
[4] = Clearance in human liver microsomes; format: ADME, Microsome
Procedure, shortened: (§1)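 Clearance was measured in liver microsome incubations from human, rat and mouse. It is expressed as scaled clearance in mL/min/kg.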

[5] = Clearance in rat liver microsomes; format: ADME, Microsome; procedure, shortened: as §1
[6] = Clearance in mouse liver microsomes; format: ADME, Microsome; procedure, shortened: as §1
[7] = biological target: Cytochrome P450 3A4 (Homo sapiens, UniProt P08684); assay: Inhibition of CYP3A4 (unknown origin); format: ADME
Sequence of Cytochrome P450 3A4 (P08684 whole entry): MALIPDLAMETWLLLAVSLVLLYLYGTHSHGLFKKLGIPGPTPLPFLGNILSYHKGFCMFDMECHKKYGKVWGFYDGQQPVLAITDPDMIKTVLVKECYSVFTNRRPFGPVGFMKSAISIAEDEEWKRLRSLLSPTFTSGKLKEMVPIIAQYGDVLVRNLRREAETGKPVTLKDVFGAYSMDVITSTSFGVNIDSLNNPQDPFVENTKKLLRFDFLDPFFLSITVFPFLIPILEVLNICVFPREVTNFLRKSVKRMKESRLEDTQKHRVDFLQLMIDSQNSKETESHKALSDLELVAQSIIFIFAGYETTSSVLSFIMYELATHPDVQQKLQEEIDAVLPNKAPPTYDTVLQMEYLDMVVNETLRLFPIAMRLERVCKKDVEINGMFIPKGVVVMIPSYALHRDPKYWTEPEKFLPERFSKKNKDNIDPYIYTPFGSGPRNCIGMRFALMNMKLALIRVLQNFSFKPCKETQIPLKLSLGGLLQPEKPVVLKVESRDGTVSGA

[8] = organism: Homo sapiens; assay: Selectivity index, ratio of IC50 for inhibition of CYP3A4 (unknown origin) to EC50 for inhibition of EC50 for inhibition of TDO in human SW48 cells; format: cell-based
[9] = biological target: T1, Tryptophan 2,3-dioxygenase; assay: Inhibition of recombinant human TDO using L-tryptophan as substrate preincubated for 5 mins followed by substrate addition and measured after 15 mins by RapidFire-Mass spectrometry
[10] = Lipophilicity, log D of compound at pH 7.4; format: physicochemical; conditions: buffer
[11] = Apparent permeability across apical to basolateral side in MDCK cells; format: ADME, cell-based, Canis lupus familiaris; conditions: dog
[12] = AUC (infinity) in mouse at 10 mg/kg; format: ADME, organism-based; set-up: dose 10 mg/kg, time infinity; conditions: in vivo
[13] = Kinetic solubility of compound; format: physicochemical; conditions: read-out: Kinetic_solubility
[14] = Clearance in iv dosed mouse plasma; format: ADME, organism-based
Procedure, shortened: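 Compounds were given to mice as discrete (single-compound) intravenous doses. Plasma clearance (CLp) is expressed in mL/min/kg.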

[15] = Protein binding in mouse plasma assessed as unbound fraction; format: ADME, cell-free
[16] = Unbound clearance in mouse plasma; format: ADME, cell-free
[17] = Volume of distribution at steady state in mouse; format: ADME, organism-based; conditions: in vivo, read-out: Vdss
[18] = Half life in mouse; format: ADME, organism-based; conditions: in vivo
[19] = Oral bioavailability in mouse at 1 mg/kg dosed as cassette formulation; format: ADME, organism-based; conditions: in vivo
[20] = AUC (infinity) in mouse; format: ADME, organism-based; set-up: time infinity; conditions: in vivo
[21] = Oral bioavailability in mouse at 5 mg/kg; format: ADME, organism-based; conditions: in vivo
[22] = AUC (infinity) in mouse at 30 mg/kg; format: ADME, organism-based; set-up: dose 30 mg/kg, time infinity; conditions: in vivo
[23] = AUC (infinity) in mouse at 100 mg/kg; format: ADME, organism-based; set-up: dose 100 mg/kg, time infinity; conditions: in vivo
[24] = Cmax in mouse at 10 mg/kg; format: ADME, organism-based; set-up: dose 10 mg/kg; conditions: in vivo
[25] = Cmax in mouse at 30 mg/kg; format: ADME, organism-based; set-up: dose 30 mg/kg; conditions: in vivo
[26] = Cmax in mouse at 100 mg/kg; format: ADME, organism-based; set-up: dose 100 mg/kg; conditions: in vivo
[27] = test system: Mus musculus; assay: In vivo inhibition of TDO in mouse assessed as blood tryptophan levels by measuring AUC at 10 mg/kg (reference value: 570 microM.hr); format: functional, organism-based
Procedure, shortened: (§2)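 Mouse pharmacodynamic study with escalating doses up to 100 mg/kg and a vehicle-treated comparison group. Blood tryptophan concentration was followed over time.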

[28] = test system: Mus musculus; assay: In vivo inhibition of TDO in mouse assessed as blood tryptophan levels by measuring AUC at 30 mg/kg (reference value: 570 microM.hr); format: functional, organism-based; procedure, shortened: as §2
[29] = test system: Mus musculus; assay: In vivo inhibition of TDO in mouse assessed as blood tryptophan levels by measuring AUC at 100 mg/kg (reference value: 570 microM.hr); format: functional, organism-based; procedure, shortened: as §2
[30] = test system: Mus musculus; assay: In vivo inhibition of TDO in mouse assessed as blood tryptophan levels by measuring Cmax at 10 mg/kg (reference value: 340 microM); format: functional, organism-based; set-up: dose 10 mg/kg; procedure, shortened: as §2
[31] = test system: Mus musculus; assay: In vivo inhibition of TDO in mouse assessed as blood tryptophan levels by measuring Cmax at 30 mg/kg (reference value: 340 microM); format: functional, organism-based; set-up: dose 30 mg/kg; procedure, shortened: as §2
[32] = test system: Mus musculus; assay: In vivo inhibition of TDO in mouse assessed as blood tryptophan levels by measuring Cmax at 100 mg/kg (reference value: 340 microM); format: functional, organism-based; set-up: dose 100 mg/kg; procedure, shortened: as §2
[33] = biological target: T1, Tryptophan 2,3-dioxygenase; assay: Inhibition of TDO (unknown origin)

Sequence of Indoleamine 2,3-dioxygenase 1 (P14902 whole entry): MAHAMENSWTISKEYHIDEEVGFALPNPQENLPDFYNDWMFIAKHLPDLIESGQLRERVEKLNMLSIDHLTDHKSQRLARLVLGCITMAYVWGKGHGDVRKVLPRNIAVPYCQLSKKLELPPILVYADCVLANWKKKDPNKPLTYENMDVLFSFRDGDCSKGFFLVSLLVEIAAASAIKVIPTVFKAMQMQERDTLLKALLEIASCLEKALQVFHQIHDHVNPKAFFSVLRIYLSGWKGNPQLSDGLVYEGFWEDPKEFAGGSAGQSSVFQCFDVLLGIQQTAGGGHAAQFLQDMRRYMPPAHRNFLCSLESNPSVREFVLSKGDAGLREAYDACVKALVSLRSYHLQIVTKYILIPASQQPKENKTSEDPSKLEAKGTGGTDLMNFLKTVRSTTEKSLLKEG
T1 sequence (P48775 whole entry): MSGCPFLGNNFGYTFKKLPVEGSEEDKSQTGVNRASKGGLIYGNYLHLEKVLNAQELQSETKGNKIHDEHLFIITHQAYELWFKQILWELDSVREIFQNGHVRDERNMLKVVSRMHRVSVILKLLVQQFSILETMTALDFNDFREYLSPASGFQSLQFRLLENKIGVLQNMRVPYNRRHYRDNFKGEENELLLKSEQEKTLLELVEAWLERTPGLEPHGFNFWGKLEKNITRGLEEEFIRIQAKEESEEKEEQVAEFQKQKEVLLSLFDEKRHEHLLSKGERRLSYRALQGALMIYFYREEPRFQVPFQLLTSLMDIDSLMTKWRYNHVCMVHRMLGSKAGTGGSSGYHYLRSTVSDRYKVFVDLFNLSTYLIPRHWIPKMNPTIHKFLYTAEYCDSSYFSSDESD

CP(C)(=O)c1ccc2c(c1)[C@@H](O)[C@H]([C@H]1c3ccccc3-c3cncn31)CC2
EC50 [1]: 0.13 µM | EC50 [2]: 10 µM | Ratio EC50 [3]: 77 | CLhep predicted [4]: < 3.9 mL/min/kg | CLhep predicted [5]: 19 mL/min/kg | CLhep predicted [6]: 39 mL/min/kg | IC50 [7]: 1.6 µM | Ratio IC50/EC50 [8]: 12

OCCn1c2ccccc2n2cnnc12
IC50 [9]: 17 µM

CN1CC[C@@H]([C@H]2c3ccccc3-c3cncn32)[C@H](O)C1
EC50 [2]: 20 µM | Ratio EC50 [3]: 14 | logD [10]: 1.4

OCCC1c2ccccc2-c2cnsc21 (stereo not given)
IC50 [9]: 7 µM

CS(=O)(=O)c1ccc2c(c1)CC[C@@H]([C@H]1c3ccccc3-c3cncn31)[C@@H]2O
EC50 [1]: 0.065 µM | EC50 [2]: 1.3 µM | Ratio EC50 [3]: 20 | CLhep predicted [4]: 6.9 mL/min/kg | CLhep predicted [5]: 46 mL/min/kg | CLhep predicted [6]: 81 mL/min/kg | IC50 [7]: 2.8 µM | Ratio IC50/EC50 [8]: 43

O[C@@H]1CC[C@H]1[C@H]1c2ccccc2-c2cncn21
EC50 [1]: 0.036 µM | EC50 [2]: 1.4 µM | Ratio EC50 [3]: 67 | logD [10]: 1.7 | CLhep predicted [4]: 5.9 mL/min/kg | CLhep predicted [5]: 27 mL/min/kg | CLhep predicted [6]: 59 mL/min/kg

CC(C)([C@H](O)c1ncco1)[C@H]1c2ccccc2-c2cncn21
EC50 [1]: 0.071 µM | logD [10]: 2.3 | Ratio IC50/EC50 [8]: < 2

c1ccc2c(c1)-c1cncn1[C@H]2C1CCCCC1
Ratio EC50 [3]: 13 | logD [10]: 3.7 | CLhep predicted [4]: 15 mL/min/kg | CLhep predicted [5]: 45 mL/min/kg | CLhep predicted [6]: 74 mL/min/kg

CS(=O)(=O)N1CC[C@@H]([C@H]2c3ccccc3-c3cncn32)[C@H](O)C1
EC50 [1]: 0.087 µM | EC50 [2]: 0.97 µM | Ratio EC50 [3]: 11 | logD [10]: 0.7 | IC50 [7]: > 10 µM | Ratio IC50/EC50 [8]: > 120

C[C@H]([C@H](O)c1ccccc1)[C@H]1c2ccccc2-c2cncn21
EC50 [1]: ≤ 0.032 µM

N#Cc1ccc2c(c1)[C@@H](O)[C@H]([C@H]1c3ccccc3-c3cncn31)CC2
EC50 [1]: 0.06 µM | EC50 [2]: 0.69 µM | Ratio EC50 [3]: 12 | CLhep predicted [4]: 14 mL/min/kg | CLhep predicted [5]: 44 mL/min/kg | CLhep predicted [6]: 79 mL/min/kg | IC50 [7]: 3.3 µM | Ratio IC50/EC50 [8]: 55 | Papp A→B [11]: 1.7 ×10⁻⁶ cm/s

O[C@@H]1c2nncn2CC[C@H]1[C@H]1c2ccccc2-c2cncn21
EC50 [1]: 7.4 µM | EC50 [2]: > 25 µM | Ratio EC50 [3]: > 3 | CLhep predicted [4]: < 3.9 mL/min/kg | CLhep predicted [5]: 6.1 mL/min/kg | CLhep predicted [6]: 14 mL/min/kg | IC50 [7]: > 10 µM | Ratio IC50/EC50 [8]: > 1

O[C@@H]1c2cnccc2CC[C@H]1[C@H]1c2ccccc2-c2cncn21
AUC(0-inf) [12]: 5 µM·h | EC50 [1]: 0.05 µM | EC50 [2]: 1.4 µM | Ratio EC50 [3]: 28 | CLhep predicted [4]: 6.9 mL/min/kg | CLhep predicted [5]: 38 mL/min/kg | CLhep predicted [6]: 71 mL/min/kg | IC50 [7]: 2.4 µM | Ratio IC50/EC50 [8]: 48 | Papp A→B [11]: 11 ×10⁻⁶ cm/s | solubility kinetic [13]: 139 µM (≈ 42.2 µg/mL) | clearance [14]: 29 mL/min/kg | fraction unbound [15]: 0.07 | CL free [16]: 410 mL/min/kg | Vd [17]: 1.4 L/kg | half-life [18]: 37.2 min | bioavailability [19]: 68% | AUC(0-inf) [20]: 0.34 µM·h | bioavailability [21]: 78% | AUC(0-inf) [22]: 35 µM·h | AUC(0-inf) [23]: 210 µM·h | Cmax [24]: 4.1 µM | Cmax [25]: 21.2 µM | Cmax [26]: 70 µM | AUC [27]: 139000 ng·h/mL | AUC [28]: 229000 ng·h/mL | AUC [29]: 404000 ng·h/mL | Cmax [30]: 420 µM | Cmax [31]: 560 µM | Cmax [32]: 540 µM

O[C@@H]1c2ccncc2CC[C@H]1[C@H]1c2ccccc2-c2cncn21
EC50 [2]: 0.8 µM | Ratio EC50 [3]: 17 | CLhep predicted [4]: 11 mL/min/kg | CLhep predicted [5]: 46 mL/min/kg | CLhep predicted [6]: 67 mL/min/kg | IC50 [7]: < 0.1 µM | Ratio IC50/EC50 [8]: < 2

O=C1CC(c2c[nH]c3ccc(F)cc23)C(=O)N1 (stereo not given) [PF-06840003]
IC50 [33]: > 10 µM

O[C@@H]1CCC[C@H]1[C@H]1c2ccccc2-c2cncn21
EC50 [1]: 0.07 µM | EC50 [2]: 2.2 µM | Ratio EC50 [3]: 31 | logD [10]: 2.2 | CLhep predicted [4]: 5 mL/min/kg | CLhep predicted [5]: 35 mL/min/kg | CLhep predicted [6]: 59 mL/min/kg

O[C@@H]1CCOC[C@H]1[C@H]1c2ccccc2-c2cncn21
EC50 [2]: 2.9 µM | Ratio EC50 [3]: 14 | logD [10]: 1.5 | IC50 [7]: 0.65 µM | Ratio IC50/EC50 [8]: 3.1

Reference: ChEMBL document CHEMBL4342513, “Implementation of the CYP Index for the Design of Selective Tryptophan-2,3-dioxygenase Inhibitors” (ACS Med Chem Lett, 2020)
